Laboratory results as given in paper PMC12248229 (PeerJ, 2025).
Like-named read-outs stand apart in the source and are kept apart here.

Assays:
[1] = test system: P-gp; test: qRT-PCR mRNA expression in rat liver and intestine after 7 days of dosing; format: in vivo; details: after multiple doses
How it was run: (§1)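 Rats (n = 6/group) gavaged daily for 7 days with test compound: 2.5 or 1 mg/kg in 0.5% CMC-Na, or 100 mg/kg in 0.5% CMC-Na with 5% DMSO. Liver and intestine harvested under chloral hydrate and stored at −80 °C. TRNzol RNA extraction; 1 μg RNA reverse-transcribed. qPCR: 95 °C 15 min, then 40 cycles of 95 °C 10 s/60 °C 32 s. […] reference; 2^−ΔΔCT.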

[2] = test system: Ugt1a7; test: as above; format: in vivo; details: either the liver or the intestine of rats, after multiple doses
How it was run: as §1

[3] = in vivo; format: in vivo, Sprague-Dawley (SD) rats; details: for AUC(0-t): AUC0–t; for AUC(0-inf): AUC0–∞; for MRT last: MRT0–t; for MRT inf: MRT0–∞; for half-life: t1/2, rats
[4] = Stability of analytes in rat plasma; format: physicochemical; details: n = 6
[5] = test system: Oatp1b2; test: qRT-PCR mRNA expression in rat liver after 7 days of dosing; format: in vivo; details: after multiple doses
How it was run: as §1

[6] = ref Chen et al., 2021, Zhang et al.; cited from earlier work
[7] = test system: patients with advanced HCC; details: ref Llovet et al., 2008, cited from earlier work
[8] = test system: Ugt2b7; test: qRT-PCR mRNA expression in rat liver and intestine after 7 days of dosing; format: in vivo; details: after administration for seven consecutive days
How it was run: as §1

[9] = format: in vivo, Sprague-Dawley (SD) rats; details: for AUC(0-t): AUC0–t; for AUC(0-t) / Cmax / MRT last / MRT inf / Tmax / half-life / CLz / Vz: n = 6; for MRT last: MRT0–t; for MRT inf: MRT0–∞; for half-life: t1/2, rats
[10] = ref Lathia et al., 2006; cited from earlier work
[11] = Sprague-Dawley, rat, in vivo, po, 1 mg/kg, rats, henagliflozin 1 mg/kg after sorafenib 100 mg/kg for 7 consecutive days, n = 6
[12] = Sprague-Dawley, rat, in vivo, po, 1 mg/kg, rats, henagliflozin 1 mg/kg oral, alone, n = 6
[13] = rats, henagliflozin 1 mg/kg after sorafenib 100 mg/kg for 7 consecutive days, n = 6
[14] = rats, henagliflozin and sorafenib, versus control group
[15] = Autosampler (15 °C) for 6 h, nominal 10 ng/mL
[16] = Autosampler (15 °C) for 6 h, nominal 800 ng/mL
[17] = Autosampler (15 °C) for 6 h, nominal 1,500 ng/mL
[18] = Room temperature for 4 h, nominal 10 ng/mL
[19] = Room temperature for 4 h, nominal 800 ng/mL
[20] = Room temperature for 4 h, nominal 1,500 ng/mL
[21] = Three freeze–thaw cycles (−80 °C to 25 °C), nominal 10 ng/mL
[22] = Three freeze–thaw cycles (−80 °C to 25 °C), nominal 800 ng/mL
[23] = Three freeze–thaw cycles (−80 °C to 25 °C), nominal 1,500 ng/mL
[24] = −80 °C for 30 days, nominal 10 ng/mL
[25] = −80 °C for 30 days, nominal 800 ng/mL
[26] = −80 °C for 30 days, nominal 1,500 ng/mL
[27] = Sprague-Dawley, rat, plasma, po, 100 mg/kg, rats, sorafenib 100 mg/kg after empagliflozin […] for 7 consecutive days
[28] = Sprague-Dawley, rat, plasma, po, 100 mg/kg, rats, sorafenib 100 mg/kg after henagliflozin 1 mg/kg for 7 consecutive days
[29] = Sprague-Dawley, rat, plasma, po, 100 mg/kg, rats, sorafenib 100 mg/kg by gavage, alone
[30] = rats, after empagliflozin, versus sorafenib alone group
[31] = rats, coadministered with henagliflozin, versus sorafenib alone
[32] = rats, sorafenib 100 mg/kg after empagliflozin […] for 7 consecutive days
[33] = rats, sorafenib 100 mg/kg after henagliflozin 1 mg/kg for 7 consecutive days
[34] = rats, sorafenib 100 mg/kg by gavage, alone

CCOc1ccc(Cc2cc([C@@]34OC[C@@](CO)(O3)[C@@H](O)[C@H](O)[C@H]4O)ccc2Cl)cc1F [Henagliflozin]
decrease of mRNA expression of P-gp ([1]; rat intestine): 43.2% | decrease of mRNA expression of P-gp ([1]; rat liver): 27.1% | change in the expression of Ugt1a7 [2]: no significant change | AUC(0-t) [3, 11]: 3450 ng·h/mL | AUC(0-t) [3, 12]: 1920 ng·h/mL | AUC(0-inf) [3, 11]: 3460 ng·h/mL | AUC(0-inf) [3, 12]: 1950 ng·h/mL | Cmax ([3]; Sprague-Dawley, rat, in vivo, po, 1 mg/kg, Cmax, rats, henagliflozin 1 mg/kg oral, alone, n = 6): 197 ± 36.9 ng/mL | MRT last [3, 11]: 9.36 ± 3.63 h | MRT last [3, 12]: 7.84 ± 1.68 h | MRT inf [3, 11]: 9.49 ± 3.57 h | MRT inf [3, 12]: 8.49 ± 2.86 h | Tmax [3, 11]: 1.33 ± 1.36 h | Tmax [3, 12]: 3.25 ± 1.67 h | half-life ([3]; Sprague-Dawley, rat, in vivo, po, 1 mg/kg, henagliflozin 1 mg/kg after sorafenib 100 mg/kg for 7 consecutive days, n = 6): 5.1 ± 1.31 h | half-life ([3]; Sprague-Dawley, rat, in vivo, po, 1 mg/kg, henagliflozin 1 mg/kg oral, alone, n = 6): 5.11 ± 3.62 h | CLz [3, 13]: 5 ± 0.83 mL/min/kg | Vz [3, 13]: 2.25 ± 0.77 L/kg | CLz ([3]; rats, henagliflozin 1 mg/kg oral, alone, n = 6): 8.83 ± 1.7 mL/min/kg | differences in Tmax, t1/2, Vz/F, MRT0–t and MRT0–∞ of henagliflozin ([3]; rats, henagliflozin and sorafenib versus control): no significant differences | increase of AUC0–t of henagliflozin [3, 14]: 79.1% | increase of AUC0–∞ of henagliflozin [3, 14]: 77.7% | Stability: Accuracy (RE%) [4, 15]: −4.33% | Stability: Mean ± SD measured concentration [4, 15]: 9.57 ± 0.87 ng/mL | Stability: Accuracy (RE%) [4, 16]: −1.90% | Stability: Mean ± SD measured concentration [4, 16]: 784.83 ± 31.98 ng/mL | Stability: Accuracy (RE%) [4, 17]: −4.22% | Stability: Mean ± SD measured concentration [4, 17]: 1,436.67 ± 29.44 ng/ml | Stability: Accuracy (RE%) [4, 18]: −0.28% | Stability: Mean ± SD measured concentration [4, 18]: 9.97 ± 0.73 ng/mL | Stability: Accuracy (RE%) [4, 19]: −4.63% | Stability: Mean ± SD measured concentration [4, 19]: 763.00 ± 31.79 ng/mL | Stability: Accuracy (RE%) [4, 20]: −2.00% | Stability: Mean ± SD measured concentration [4, 20]: 1,470.00 ± 59.67 ng/ml | Stability: Accuracy (RE%) [4, 21]: −1.70% | Stability: Mean ± SD measured concentration [4, 21]: 9.83 ± 0.95 ng/mL | Stability: Accuracy (RE%) [4, 22]: −3.65% | Stability: Mean ± SD measured concentration [4, 22]: 770.83 ± 18.66 ng/mL | Stability: Accuracy (RE%) [4, 23]: 0.56% | Stability: Mean ± SD measured concentration [4, 23]: 1,508.33 ± 72.78 ng/ml | Stability: Accuracy (RE%) [4, 24]: −1.12% | Stability: Mean ± SD measured concentration [4, 24]: 9.89 ± 0.95 ng/mL | Stability: Accuracy (RE%) [4, 25]: −1.35% | Stability: Mean ± SD measured concentration [4, 25]: 789.17 ± 38.83 ng/mL | Stability: Accuracy (RE%) [4, 26]: −2.11% | Stability: Mean ± SD measured concentration [4, 26]: 1,468.33± 53.45 ng/ml | decrease of mRNA expression of Oatp1b2 [5]: 38.4% | eliminated by the fecal route [6]: 50% | eliminated by the renal route [6]: 30%

CNC(=O)c1cc(Oc2ccc(NC(=O)Nc3ccc(Cl)c(C(F)(F)F)c3)cc2)ccn1 [Sorafenib]
HR (overall survival versus control group) ([7]; 95% confidence interval [0.55–0.87], P < 0.001): 0.69 | median overall survival ([7]; patients in the sorafenib group, phase 3 versus placebo): 10.7 months | downregulation of mRNA expression of Ugt2b7 ([8]; rat intestine): 68.3% | effect on the expression of Ugt2b7 ([8]; rat liver): did not significantly affect | AUC(0-inf) ([9]; Sprague-Dawley, rat, plasma, po, 100 mg/kg): 20600 ng·h/mL | AUC(0-t) [9, 27]: 37000 ng·h/mL | AUC(0-t) [9, 28]: 33500 ng·h/mL | AUC(0-t) [9, 29]: 20000 ng·h/mL | Cmax [9, 27]: 1860 ng/mL | Cmax [9, 28]: 1230 ng/mL | Cmax [9, 29]: 967 ± 176 ng/mL | MRT last [9, 27]: 28.7 ± 11.5 h | MRT last [9, 28]: 51 ± 11.1 h | MRT last [9, 29]: 37.2 ± 11.4 h | MRT inf [9, 28]: 66 ± 24.8 h | MRT inf [9, 29]: 40.5 ± 13.4 h | Tmax [9, 28]: 5.67 ± 2.58 h | Tmax [9, 29]: 4.33 ± 2.07 h | half-life ([9]; Sprague-Dawley, rat, plasma, po, 100 mg/kg, sorafenib 100 mg/kg after empagliflozin […] for 7 consecutive days): 47.6 ± 32.2 h | half-life ([9]; Sprague-Dawley, rat, plasma, po, 100 mg/kg, sorafenib 100 mg/kg after henagliflozin 1 mg/kg for 7 consecutive days): 28.6 ± 21.7 h | half-life ([9]; Sprague-Dawley, rat, plasma, po, 100 mg/kg, sorafenib 100 mg/kg by gavage, alone): 18.7 ± 4.85 h | decrease of CLz/F of sorafenib ([9]; rats, after empagliflozin, versus control group): 45% | increase of AUC0–t of sorafenib [9, 30]: 84% | increase of AUC0–∞ of sorafenib [9, 30]: 93% | increase of Cmax of sorafenib [9, 30]: 92% | increase of AUC0–t of sorafenib [9, 31]: 67% | increase of AUC0–∞ of sorafenib [9, 31]: 80% | CLz [9, 32]: 53.3 ± 33.5 mL/min/kg | Vz [9, 32]: 201.55 ± 161.11 L/kg | CLz [9, 33]: 46.8 ± 10.8 mL/min/kg | Vz [9, 33]: 110.19 ± 73.12 L/kg | CLz [9, 34]: 97 ± 43.2 mL/min/kg | Vz [9, 34]: 93.83 ± 63.20 L/kg | administered dose eliminated as oxidative metabolites [10]: less than 5% | administered dose removed from the body through glucuronidation [10]: 15%
